In data set [1] the test system is Human alphaherpesvirus 1. The data set can be described thus: Antiviral activity against ACV-sensitive Herpes simplex virus 1 KOS infected in African green monkey Vero cells assessed as inhibition of viral infection at 6.25 ug/ml measured after 72 hrs by crystal violet staining based plaque reduction assay relative to control. The format is functional. The settings on record: Human alphaherpesvirus 1, strain KOS. Summed up: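 Vero monolayers infected with HSV-1 KOS (10^5 PFU/mL) with mangiferin (3.12, 6.25, 12.5, 25 μg/mL) added at infection (0 h). Overlay of nutrient agarose with 25 mM MgCl2; plaques counted after 72 h at 37 °C, 5% CO2, fixed in 20% formaldehyde/PBS and stained with 0.5% crystal violet. %VI versus virus control; triplicate experiments.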

Data set [2] has as its system Human alphaherpesvirus 1. The data set can be described thus: Antiviral activity against ACV-resistant Herpes simplex virus 1 AR-29 infected in African green monkey Vero cells assessed as inhibition of viral adsorption at 12.5 ug/mL preincubated for 30 mins and measured after 1 hr by plaque reduction assay relative to control. The following applies: Human alphaherpesvirus 1, AR-29, Vero. The format is functional. The method in brief: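 Vero cells pre-chilled 30 min at 4 °C, then given mangiferin (3.12–25 μg/mL) together with HSV-1 AR-29 (10^5 PFU/mL) for 1 h adsorption at 4 °C. Plaque reduction assay follows: nutrient agarose overlay with 25 mM MgCl2, 72 h at 37 °C/5% CO2, formaldehyde fixation, crystal violet stain. %VI = [1 − PFU treated/PFU virus control] × 100.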

Data set [3] relates to Human alphaherpesvirus 1. The data set can be described thus: Antiviral activity against ACV-sensitive Herpes simplex virus 1 KOS infected in female Balb/c mouse assessed as reduction in ulcerated lesion at 0.7% w/w applied topically 5 times a day at 3 hrs interval for 10 days measured on day 2 to day 7 post infection. The following applies: strain KOS. It counts as functional, organism-based. Summed up: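 Balb/c mice (5 weeks, 22–27 g; six per group, sexes tested separately) had the right mid-flank depilated under i.p. anaesthesia and needle-scarified 24 h later. They were inoculated with 70 μL HSV-1 KOS (10^5 PFU/mL). From 4 h post-infection, O/W emulsion with 0.7% w/w mangiferin or ACV cream (50 mg/g) was applied topically 5 times daily for 10 days. Lesions were scored daily.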

Data set [4] has as its system Human alphaherpesvirus 1. The data set can be described thus: Antiviral activity against ACV-sensitive Herpes simplex virus 1 KOS infected in African green monkey Vero cells assessed as inhibition of viral infection measured after 72 hrs by crystal violet staining based plaque reduction assay. It counts as functional, organism-based. The settings on record: Human alphaherpesvirus 1, strain KOS. Summed up: (§1)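 Plaque reduction in Vero cells. Mangiferin at 3.12, 6.25, 12.5 or 25 μg/mL is added at infection (0 h) with HSV-1 (10^5 PFU/mL). Agarose overlay with 25 mM MgCl2, 72 h at 37 °C/5% CO2, 20% formaldehyde fix, 0.5% crystal violet stain. %VI is taken against virus control. IC50 comes from linear regression of inhibition curves. Triplicate independent experiments.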

Data set [5] relates to Human alphaherpesvirus 1. The data set can be described thus: Antiviral activity against ACV-sensitive Herpes simplex virus 1 KOS infected in African green monkey Vero cells assessed as suppression of viral replication by measuring reduction in ICP4 production at 12.5 ug/ml measured after 24 hrs by immunofluorescence assay relative to control. It counts as functional, strain KOS. Also noted: scale not given: the % may be the effect or the level left. The method in brief: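 Vero cells on coverslips infected with HSV-1 KOS and given mangiferin 1.56–12.5 μg/mL at 0 h. At 24 h cells fixed in cold acetone, blocked with skim milk, stained with mouse anti-ICP4 and FITC anti-mouse IgG; 100 cells per coverslip scored by fluorescence microscopy. Inhibition relative to infected untreated cells; duplicate independent experiments.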

Data set [6] concerns Human alphaherpesvirus 1. The data set can be described thus: Antiviral activity against ACV-resistant Herpes simplex virus 1 AR-29 infected in female Balb/c mouse assessed as change in epidermis thickness at 0.7% w/w applied topically 5 times a day at 3 hrs interval for 10 days measured on day 10 post infection by H and E staining based histological analysis. The format is functional, organism-based.

For data set [7], the system named is Human alphaherpesvirus 1. The data set is described as follows: Antiviral activity against ACV-resistant Herpes simplex virus 1 AR-29 infected in male Balb/c mouse assessed as change in epidermis thickness at 0.7% w/w applied topically 5 times a day at 3 hrs interval for 10 days measured on day 10 post infection by H and E staining based histological analysis. It counts as functional, organism-based.

The subject of data set [8] is Human alphaherpesvirus 1. The data set can be described thus: Antiviral activity against ACV-resistant Herpes simplex virus 1 AR-29 infected in African green monkey Vero cells assessed as inhibition of viral infection at 12.5 ug/ml measured after 72 hrs by crystal violet staining based plaque reduction assay relative to control. The format is functional. The following applies: Human alphaherpesvirus 1, AR-29, Vero. The method in brief: as §1

The test system of data set [9] is Human alphaherpesvirus 1. The data set is described as follows: Antiviral activity against ACV-sensitive Herpes simplex virus 1 KOS infected in male Balb/c mouse assessed as change in dermis thickness at 0.7% w/w applied topically 5 times a day at 3 hrs interval for 10 days measured on day 10 post infection by H and E staining based histological analysis. The following applies: strain KOS.

Data set [10] is described as follows: Toxicity in Balb/c mouse infected with ACV-resistant Herpes simplex virus 1 AR-29 assessed as effect on body weight at 0.7% w/w applied topically 5 times a day at 3 hrs interval for 10 days measured on day 10 post infection. The settings on record: in vivo, topical_or_ocular.
Data set [11] concerns Human alphaherpesvirus 1. The data set can be described thus: Antiviral activity against ACV-sensitive Herpes simplex virus 1 KOS infected in African green monkey Vero cells assessed as inhibition of viral infection at 12.5 ug/ml measured after 72 hrs by crystal violet staining based plaque reduction assay relative to control. The following applies: Human alphaherpesvirus 1, strain KOS. The format is functional. Summed up: as §1

Data set [12] has as its system Human alphaherpesvirus 1. The data set can be described thus: Antiviral activity against ACV-resistant Herpes simplex virus 1 AR-29 infected in male Balb/c mouse assessed as reduction in ulcerated lesion at 0.7% w/w applied topically 5 times a day at 3 hrs interval for 10 days measured on day 7 post infection. It counts as functional, organism-based. The method in brief: (§2)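 Balb/c mice, 5 weeks old, six per group. Right mid-flank depilated under i.p. anaesthesia, needle-scarified 24 h later and inoculated with 70 μL HSV-1 AR-29 (10^5 PFU/mL). Topical 0.7% w/w O/W emulsion or ACV cream (50 mg/g) starts 4 h post-infection, 5 times daily for 10 days. Lesions are scored daily.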

Data set [13] is described as follows: Toxicity in Balb/c mouse infected with ACV-sensitive Herpes simplex virus 1 KOS assessed as death at 0.7% w/w applied topically 5 times a day at 3 hrs interval for 10 days measured on day 10 post infection. The settings on record: in vivo, topical_or_ocular.
For data set [14], the system named is Human alphaherpesvirus 1. The data set can be described thus: Antiviral activity against ACV-resistant Herpes simplex virus 1 AR-29 infected in male Balb/c mouse assessed as change in dermis thickness at 0.7% w/w applied topically 5 times a day at 3 hrs interval for 10 days measured on day 10 post infection by H and E staining based histological analysis. The format is functional, organism-based.

The test system of data set [15] is Human alphaherpesvirus 1. The data set is described as follows: Antiviral activity against ACV-resistant Herpes simplex virus 1 AR-29 infected in male Balb/c mouse assessed as reduction in ulcerated lesion at 0.7% w/w applied topically 5 times a day at 3 hrs interval for 10 days measured on day 5 post infection. It counts as functional, organism-based. The method in brief: as §2

The test system of data set [16] is Human alphaherpesvirus 1. The data set is described as follows: Antiviral activity against ACV-resistant Herpes simplex virus 1 AR-29 infected in female Balb/c mouse assessed as change in dermis thickness at 0.7% w/w applied topically 5 times a day at 3 hrs interval for 10 days measured on day 10 post infection by H and E staining based histological analysis. The format is functional, organism-based.

For data set [17], the system named is Human alphaherpesvirus 1. The data set can be described thus: Antiviral activity against ACV-resistant Herpes simplex virus 1 AR-29 infected in African green monkey Vero cells assessed as inhibition of viral infection at 6.25 ug/ml measured after 72 hrs by crystal violet staining based plaque reduction assay relative to control. It counts as functional. The following applies: Human alphaherpesvirus 1, AR-29, Vero. The method in brief: as §1

For data set [18], the system named is Human alphaherpesvirus 1. The data set can be described thus: Antiviral activity against ACV-resistant Herpes simplex virus 1 AR-29 infected in African green monkey Vero cells assessed as inhibition of viral infection at 3.12 ug/ml measured after 72 hrs by crystal violet staining based plaque reduction assay relative to control. It counts as functional. The settings on record: Human alphaherpesvirus 1, AR-29, Vero. Summed up:
as §1

≈ marks a conversion by molar mass, not a printed value. Calls of active or inactive are those of the source. No cut-off for these calls is given here.

In the case of `O=c1c2cc(O)c(O)cc2oc2cc(O)c([C@@H]3O[C@H](CO)[C@@H](O)[C@H](O)[C@H]3O)c(O)c12` [MANGIFERIN], the inhibition at 6.25 µg/mL in the data set on Human alphaherpesvirus 1 [1] is 93.9%; with Human alphaherpesvirus 1 [17], 94.4%. In addition, the figures for the inhibition at 12.5 µg/mL with Human alphaherpesvirus 1 [2], in the data set with Human alphaherpesvirus 1 [8] and with Human alphaherpesvirus 1 [11] were 71.3%, 100% and 100%, respectively. Moreover, the outcome in the data set on Human alphaherpesvirus 1 [3], in the data set with Human alphaherpesvirus 1 [6], in the data set on Human alphaherpesvirus 1 [7], in the data set with Human alphaherpesvirus 1 [9], in the data set on Human alphaherpesvirus 1 [14] and in the data set on Human alphaherpesvirus 1 [16] was inactive. Further, in the data set with Human alphaherpesvirus 1 [4], the IC50 amounted to 3.5 µg/mL (≈ 8.29 µM). For the same compound, the figures for the Activity (in the data set on Human alphaherpesvirus 1 [5]; in [10]; in [13]) were 29.6%, “Non-Toxic” and “Non-Toxic”, respectively. The result in the data set on Human alphaherpesvirus 1 [12] and with Human alphaherpesvirus 1 [15] was Active. Further, the inhibition at 3.12 µg/mL in the data set on Human alphaherpesvirus 1 [18] was found to be 57.6%.

(Values after ChEMBL document CHEMBL4610063, “Mangiferin: A promising natural xanthone from Mangifera indica for the control of acyclovir - resistant herpes simplex virus 1 infection” (Bioorg Med Chem, 2020).)
